Source: ChEMBL document CHEMBL1137991, “Novel secoergoline derivatives inhibit both GABA and glutamate uptake in rat brain homogenates: synthesis, in vitro pharmacology, and modeling” (J Med Chem, 2004)

What was measured:
[1] = In vitro inhibition of [3H]DASP transport through rat cerebrocortical membranes; assay type: functional, cell membranes, Membrane
In short: (§1)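 Rat cerebrocortical native plasma membrane vesicle fraction, final pellet in buffer A (145 mM NaCl, 5 mM KCl, 1 mM CaCl2, 1 mM MgCl2, 10 mM glucose, 0.1 mM aminooxyacetate, 2 mM NaHCO3, 20 mM HEPES, pH 7.5). Specific [3H]D-aspartate (24 Ci/mmol) transport measured at 30 °C. Duplicates in 2–6 experiments. IC50 given as mean ± SD.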

[2] = molecular target: T1, GABA transporter (Rattus norvegicus, UniProt P31647+P23978+P31646+P48056); test: In vitro inhibitory activity against [3H]GABA transport in rat cerebrocortical membranes; assay type: cell membranes
In short: (§2)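 Specific [3H]GABA (61 Ci/mmol) transport was measured at 30 °C in a native plasma membrane vesicle fraction from rat cerebral cortex. Vesicles were suspended in buffer A (Na+/K+/Ca2+/Mg2+ saline, 10 mM glucose, 0.1 mM aminooxyacetate, 20 mM HEPES, pH 7.5). Duplicates in 2–6 experiments. IC50 given as mean ± SD.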

[3] = In vitro inhibition of [3H]DASP transport through rat cerebrocortical membranes without TBOA; Control; assay type: functional, cell membranes, Membrane; in short: as §1
[4] = In vitro inhibition of [3H]DASP transport through rat cerebrocortical membranes with 100 uM TBOA; Phase 1; assay type: functional, cell membranes, Membrane
In short: (§3)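 [3H]D-aspartate (24 Ci/mmol) transport into rat cerebrocortical plasma membrane vesicles in HEPES-buffered saline A, pH 7.5, at 30 °C, with 100 µM DL-TBOA present. An IC50 was taken for each phase of the dose–response curve. Duplicates in 2–6 experiments, mean ± SD.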

[5] = In vitro inhibition of [3H]DASP transport through rat cerebrocortical membranes with 100 uM TBOA; Phase 2; assay type: functional, cell membranes, Membrane; in short: as §3
[6] = molecular target: T1, GABA transporter; test: In vitro inhibitory activity against [3H]-GABA transport in rat cerebrocortical membranes in the presence of NNC-711 (100 uM); Phase 1; assay type: cell membranes
In short: (§4)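 [3H]GABA (61 Ci/mmol) uptake by rat cerebrocortical membrane vesicles in buffer A, pH 7.5, at 30 °C, with 100 µM NNC-711 present. An IC50 was derived for each phase of the dose–response curve. Duplicates in 2–6 experiments, mean ± SD.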

[7] = molecular target: T1, GABA transporter; test: In vitro inhibitory activity against [3H]GABA transport in rat cerebrocortical membranes in the absence of NNC-711; Control; assay type: cell membranes; in short: as §2
[8] = molecular target: T1, GABA transporter; test: In vitro inhibitory activity against [3H]GABA transport in rat cerebrocortical membranes in the presence of NNC-711 (100 uM); Phase 2; assay type: cell membranes; in short: as §4

IC50 [1]	IC50 [2]	SMILES	also measured
660 µM	680 µM	CCOC(=O)C1C(=O)C=C(c2ccccc2)C(C)N1C (configuration not stated)	
> 1000 µM	>> 1000 uM	CCOC(=O)[C@@H]1CN(C)C(C)[C@](O)(c2ccccc2)[C@H]1C(=O)OCC (some centres not stated)	
> 1000 µM	>> 1000 uM	CCOC(=O)C1=C(c2ccccc2)C(C)N(C)CC1C(=O)OCC (configuration not stated)	
> 1000 µM	>> 1000 uM	CCOC(=O)[C@H]1[C@H](C(=O)O)CN(C)C(C)[C@]1(O)c1ccccc1 (some centres not stated)	
> 1000 µM	>> 1000 uM	CC1N(C)C[C@@H](C(=O)O)[C@H](C(=O)O)[C@@]1(O)c1ccccc1 (some centres not stated)	

Second part, the compound before the results:

SMILES	IC50 [1]	IC50 [2]	also measured
COC(=O)/C=C(/c1ccccc1)C(C)N(C)CC(=O)OC (configuration not stated)	1100 µM	1100 µM	
CCOC(=O)C1C(=O)C=C(c2ccccc2)C(C)N1C.N[C@H](C(=O)O)[C@H](OCc1ccccc1)C(=O)O (configuration not stated)			IC50 [3]: 660 µM; IC50 [4]: 0.009 µM; IC50 [5]: 591 µM
CCOC(=O)/C=C(/c1ccccc1)C(C)N(C)CC(=O)OCC.N[C@H](C(=O)O)[C@H](OCc1ccccc1)C(=O)O (configuration not stated)			IC50 [3]: 420 µM; IC50 [4]: 0.034 µM; IC50 [5]: 386 µM
COC(=O)/C=C(\c1ccccc1)C(C)N(C)CC(=O)OC (configuration not stated)	> 1000 µM	>> 1000 uM	
CCOC(=O)/C=C(\c1ccccc1)C(C)N(C)CC(=O)OCC (configuration not stated)	> 1000 µM	>> 1000 uM	
COC(=O)/C=C(/c1ccccc1)C(C)N(C)CC(=O)OC.N[C@H](C(=O)O)[C@H](OCc1ccccc1)C(=O)O (configuration not stated)			IC50 [3]: 1100 µM; IC50 [4]: 0.011 µM; IC50 [5]: 1020 µM
CCOC(=O)/C=C(/c1ccccc1)C(C)N(C)CC(=O)OCC (configuration not stated)	420 µM	270 µM	
CCOC(=O)CNC(C)C(=O)c1ccccc1.Cl (configuration not stated)	> 1000 µM	>> 1000 uM	
CCOC(=O)C1C(=O)C=C(c2ccccc2)C(C)N1C.Cl.O=C(O)C1=CCCN(CCON=C(c2ccccc2)c2ccccc2)C1			IC50 [6]: 0.0037 µM; IC50 [7]: 680 µM; IC50 [8]: 360 µM
CCOC(=O)CN(C)C(C)C(=O)c1ccccc1.Cl (configuration not stated)	> 1000 µM	>> 1000 uM	
COC(=O)CN(C)C(C)C(=O)c1ccccc1.Cl (configuration not stated)	> 1000 µM	>> 1000 uM	
COC(=O)/C=C(/c1ccccc1)C(C)N(C)CC(=O)OC.Cl.O=C(O)C1=CCCN(CCON=C(c2ccccc2)c2ccccc2)C1			IC50 [6]: 0.044 µM; IC50 [7]: 1100 µM; IC50 [8]: 491 µM
CCOC(=O)/C=C(/c1ccccc1)C(C)N(C)CC(=O)OCC.Cl.O=C(O)C1=CCCN(CCON=C(c2ccccc2)c2ccccc2)C1			IC50 [6]: 0.18 µM; IC50 [7]: 270 µM; IC50 [8]: 380 µM
